# CHRM4 antagonist – blocks acetylcholine activation of human M4 receptor | actives 0.73% (n = 360,000) | inhibition, % at 3 µM | CHO-hM4 cells, ACh EC80, Fluo-8 calcium fluorescence;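 active = inhibition above its plate's cutoff, the mean inhibition of sample wells plus 3 SD, cut at about 27% in these data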;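 also: 0% = acetylcholine EC80 with DMSO and 100% = DMSO without agonist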
# Target sequence (P08173 whole entry, looked up): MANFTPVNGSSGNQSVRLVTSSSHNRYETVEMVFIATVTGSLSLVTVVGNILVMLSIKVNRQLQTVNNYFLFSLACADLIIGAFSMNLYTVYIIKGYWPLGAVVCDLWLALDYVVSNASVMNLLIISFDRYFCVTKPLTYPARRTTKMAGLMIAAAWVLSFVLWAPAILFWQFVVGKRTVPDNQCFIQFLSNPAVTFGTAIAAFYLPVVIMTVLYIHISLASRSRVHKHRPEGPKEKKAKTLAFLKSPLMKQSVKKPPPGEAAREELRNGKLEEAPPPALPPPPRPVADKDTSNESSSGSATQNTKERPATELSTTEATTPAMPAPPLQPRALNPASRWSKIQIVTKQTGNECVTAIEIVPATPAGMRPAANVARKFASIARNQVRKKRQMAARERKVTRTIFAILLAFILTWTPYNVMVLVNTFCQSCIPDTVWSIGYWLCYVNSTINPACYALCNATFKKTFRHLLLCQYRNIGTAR
# M4 PAM – potentiates acetylcholine response at human M4 receptor | activation, % at 3 µM | actives 0.4% (n = 360,000) | P08173 | CHO-K1 hM4/Gqi5, Fluo-8 calcium fluorescence, ACh EC20; 0% = ACh EC20, 100% = maximal ACh;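 active = activation above its plate's cutoff, the mean activation of sample wells plus 3 SD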
# M5 antag – CHRM5 antagonism in calcium assay. P08912. CHO-hM5 cells, Fluo-8 calcium fluorescence, ACh EC80. inhibition, % at 3 µM. actives 0.59% (n = 360,000);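 active = inhibition above a per-plate cutoff, the mean of that plate's test compounds plus 3 SD, cut at about 27% in these data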;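 also: 0% = acetylcholine EC80 with DMSO and 100% = DMSO without agonist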
# CHRM5 PAM – positive allosteric modulators of human muscarinic M5 receptor; activation, % at 3 µM; actives 0.3% (n = 360,000); CHO-K1 hM5, Fluo-8 calcium, ACh EC20 PAM; 0% = ACh EC20, 100% = ACh EC100;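 active = activation above the run cutoff, the mean activation of all test compounds plus 3 SD, cut at about 18% in these data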
#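 System: CHO-K1 hM5 cells. Reagent: acetylcholine, EC20 level. Compound dosing: single dose, 3 µM nominal final test concentration. Timing: Post-acetylcholine fluorescence recording 140 s. Detection: Fluo-8 calcium fluorescence. Read-out: % activation, ACh-normalized. Benchmarks: ACh EC20 and EC100 wells. Repeats: singlicate, one well per test compound.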
# M5 ag – CHRM5 agonism in calcium assay; CHO-K1 hM5 cells, Fluo-8 calcium fluorescence; 0% DMSO wells, 100% maximal acetylcholine response; activation, % at 3 µM; actives 0.19% (n = 360,000);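 active = activation above the run's mean over test compounds plus 3 SD, cut at about 23% in these data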;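 also: signal is peak over basal fluorescence ratio across the kinetic read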
# M4 ag – agonists of human muscarinic M4 receptor (CHRM4); P08173; CHO-K1 hM4/Gqi5, Fluo-8 calcium fluorescence; vehicle 0%, full acetylcholine response 100%; activation, % at 3 µM; actives 0.14% (n = 360,000); AID 624127;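 active = activation above the run mean over all test wells plus 3 SD, cut at about 32% in these data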;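 also: peak over basal fluorescence ratio per well then scaled between controls; 0% = DMSO wells and 100% = acetylcholine at EC100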
# The depositor's hits bear a star. This is a sample that favours compounds with a hit; in the whole collection about 1.8% have one here.
SMILES,CHRM4 antagonist,M4 PAM,M5 antag,CHRM5 PAM,M5 ag,M4 ag
c1cc2c(cc1-c1ccc3c(c1)OCO3)CNCc1cnnn1-2,-1,0,6,-2,0,3
Cc1ccc(S(=O)(=O)N[C@@H](CCCCN)C(=O)CCl)cc1,-7,-2,-8,-16,39*,1
O=C1CC2OCC=C3CN4CCC56c7ccccc7N1C5C2C3CC46O (stereo not drawn),-7,2,-1,-2,1,1
COc1ccccc1Sc1ccccc1CC(C)N (stereo not drawn),8,9,8,2,-5,10
CON(C)C(=O)Nc1ccc(Cl)cc1,2,16,-3,5,0,2
CC(=O)C1C(N2CC2)CC2C3CC=C4CC(O)CCC4(C)C3CCC21C (stereo not drawn),0,-1,4,-1,1,1
CCOC(=O)C1(CCOc2ccccc2)CCN(C2Cc3ccccc3C2)CC1,3,-17,32*,-18,-7,3
CCOP(=O)(NC(C)C)Oc1ccc(SC)c(C)c1 (stereo not drawn),-7,10,15,1,0,0
COc1ccc(-n2nnnc2C(CCSC)N2CCC(n3c(=O)[nH]c4ccccc43)CC2)cc1 (stereo not drawn),18,-13,15,-19,1,21
CC(Cc1ccccc1Sc1ccc(O)cc1)N(C)C (stereo not drawn),42*,-20,91*,-21,-5,4
CCN1CCN(c2cn[nH]c(=O)c2Cl)CC1,3,4,1,-1,-7,1
O=C(NCP(=O)(Oc1ccccc1)Oc1ccccc1)OCc1ccccc1,-3,2,5,-8,2,8
COc1ccc(Br)cc1CN1CCN(CCO)CC1,5,8,-2,5,-4,1
c1ccc(CN2COC3CCCCCC32)cc1 (stereo not drawn),1,0,1,-7,1,1
CCOC(=O)CNC(=O)N1Cc2cc(-c3cccc(F)c3)ccc2-n2nncc2C1,-2,-5,1,0,1,2
COc1ccc(-n2c(O)c(/C=C/C=Nc3ccccc3)c(=O)[nH]c2=O)cc1,15,-9,15,-14,24*,24
CC(CC(C#N)(c1ccccc1)c1ccccc1)N1CCOCC1 (stereo not drawn),26,-9,13,-29,-12,-3
CCCC[N+]1(C)[C@@H]2CC(OC(=O)[C@H](CO)c3ccccc3)C[C@H]1[C@@H]1O[C@@H]12 (stereo partly drawn),92*,-19,72*,-18,-2,0
CC(C)(C)n1nnnc1C(CCc1ccccc1)N1CCC2(CC1)C(=O)NCN2c1ccccc1 (stereo not drawn),-4,-4,0,-2,7,6
O=C(c1cc(F)ccc1F)C1CCCN(CCCc2ccccc2)C1 (stereo not drawn),32*,-17,12,-17,-9,0
CCOC(=O)C1(CCOc2ccccc2)CCN(Cc2cccc(O)c2)CC1,5,-15,33*,-18,-7,10
CCOC(=O)C1(CCc2ccccc2)CCN(Cc2cccc3cnccc23)CC1,11,-22,81*,-20,-10,1
CCN1CCN(c2nc3c(c(=O)[nH]2)CCCC3)CC1,-1,26*,-7,7,2,0
O=C(c1cccs1)C1CN2CCC1CC2 (stereo not drawn),-1,-16,13,-13,-7,0
CCOC(=O)c1c(NS(=O)(=O)c2ccccc2)n(CCCOC)c2nc3ccccc3nc12,0,23*,22,13,7,3
CCN(CC)c1ccc(/C=C2\C(=O)NC(=S)N(C)C2=O)o1,8,-9,13,-8,37*,12
c1ccc2c(c1)Sc1ccccc1N2CC1CN2CCC1CC2 (stereo not drawn),98*,-16,98*,-19,-1,1
Cc1ccccc1OP(=O)(Oc1ccccc1C)N1CCOCC1,-16,4,-3,2,-2,1
